What was measured:
[1] = Partition coefficient (logP) (HPLC); format: physicochemical; details: octanol/water
In short: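 Partition coefficient measured chromatographically.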

Rattus norvegicus = species: Rattus norvegicus; experiment: Uncoupler concentration that reduced the respiratory control index by 50% of coupled rat liver mitochondria; format: functional
Stomoxys calcitrans [2] = experiment: Insecticidal property against Stomoxys calcitrans measured as lowest concentration in bovine serum vs adult stable fly giving > 90% mortality; format: functional
In short: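 Serum titrated with compound from 100 ppm downward was soaked into dental wicks and placed in dishes with 10 chilled adult stable flies. Kept about 48 h at about 25 °C and 75–85% humidity. Percent mortality was scored at 24 and 48 h against a wick with control serum only.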

[3] = The pKa value in aqueous solution.; format: physicochemical
In short: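 pKa measured in aqueous solution.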

Haemonchus contortus [4] = experiment: Compound was tested for % reduction of Haemonchus contortus worms in sheep dosed at 10 mg/kg by single ir injection; format: functional
In short: (§1)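 Lambs with baseline fecal egg counts on days 26–28 postinoculation randomised to groups and held in individual metabolism crates. A single 10 mg/kg BW intraruminal dose was given in PEG 200. Fecal EPG was measured daily. Total H. contortus worm counts were used to calculate % reduction as (TWC control − TWC treated)/TWC control × 100, against untreated controls.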

Haemonchus contortus [5] = experiment: The compound was tested for % reduction of Haemonchus contortus worms in gerbils dosed at 25 mg/kg.; format: functional
In short: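 Mongolian gerbils infected with H. contortus received one oral gavage at 25 mg/kg BW in DMSO/H2O. Untreated infected gerbils served as negative controls and levamisole-dosed gerbils as positive controls, three per group. Stomachs and contents were vortexed in saline, incubated at 35 °C for at least 1 h and stained with iodine. Worms were counted per gerbil and % reduction taken against the mean of infected untreated controls.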

[6] = (§2) Number of days posttreated in which >90% mortality of ASF was seen following exposure of insects to serum from sheep treated with 10 mg/kg of BW of compound by single ir injection; format: functional
In short: (§3)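 Parasitized sheep (two per compound) received a single intraruminal injection at 10 mg/kg BW in PEG 200. Blood was drawn daily for 14 days and left about 24 h to separate. Serum-soaked dental wicks were exposed to adult stable flies for 48 h, with mortality compared to a serum-only control. Days posttreatment giving >90% mortality were counted.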

Haemonchus contortus [7] = experiment: The compound was tested for % Reduction of Haemonchus contortus worms in sheep dosed at 10 mg/kg by single ir injection; format: functional; in short: as §1
Stomoxys calcitrans [8] = experiment: as §2; format: functional; in short: as §3

Compound `CC(S(=O)(=O)c1ccc(OC(F)(F)F)cc1)S(=O)(=O)C(F)(F)F` (stereo not drawn) has a logP [1] of 3, an IC50 (Rattus norvegicus) of 710 µM and an ASF (Stomoxys calcitrans [2]) of 25 p.p.m. It also gave a pKa [3] of 6.2, a Reduction (Haemonchus contortus [4]) of 100% and a Reduction (Haemonchus contortus [5]) of 100%. The Days [6] was 6.

With `Cc1ccc(S(=O)(=O)CS(=O)(=O)C(F)(F)F)cc1` the ASF (Stomoxys calcitrans [2]) was >100 p.p.m.

For `O=S(=O)(CS(=O)(=O)C(F)(F)F)c1ccc(Cl)cc1Cl`, the ASF (Stomoxys calcitrans [2]) was >100 p.p.m.

For `CCC(S(=O)(=O)c1ccc(Cl)cc1)S(=O)(=O)C(F)(F)F` (stereo not drawn), the ASF (Stomoxys calcitrans [2]) was 50 p.p.m.

With `O=S(=O)(c1ccc(OC(F)(F)F)cc1)C(CSc1ccc(OC(F)(F)F)cc1)S(=O)(=O)C(F)(F)F` (stereo not drawn) the ASF (Stomoxys calcitrans [2]) was 50 p.p.m.

In the case of `CSC(S(=O)(=O)c1ccc(Cl)cc1)S(=O)(=O)C(F)(F)F` (stereo not drawn), the ASF (Stomoxys calcitrans [2]) is reported as >100 p.p.m.

With `O=S(=O)(CS(=O)(=O)C(F)(F)F)c1cc(C(F)(F)F)cc(C(F)(F)F)c1` the ASF (Stomoxys calcitrans [2]) was 50 p.p.m.

Work on `O=S(=O)(CS(=O)(=O)C(F)(F)F)c1ccc(Cl)c(Cl)c1` yielded a Reduction (Haemonchus contortus [7]) of 100%, a logP [1] of 1.7 and an IC50 (Rattus norvegicus) of 3990 µM. The ASF (Stomoxys calcitrans [2]) was >100 p.p.m, the pKa [3] was 4 and the Reduction (Haemonchus contortus [5]) was 100%. The Days (Stomoxys calcitrans [8]) was 1.

For `O=S(=O)(c1ccc(OC(F)(F)F)cc1)C(CSc1ccc(F)cc1)S(=O)(=O)C(F)(F)F` (stereo not drawn), the ASF (Stomoxys calcitrans [2]) was 50 p.p.m, the Reduction (Haemonchus contortus [4]) was 100% and the Reduction (Haemonchus contortus [5]) was 100%. The Days [6] was 6.

With `O=S(=O)(CS(=O)(=O)C(F)(F)F)c1ccccc1` the ASF (Stomoxys calcitrans [2]) was 50 p.p.m.

`O=S(=O)(c1ccc(Cl)c(Cl)c1)C(Cc1ccc(C(F)(F)F)cc1)S(=O)(=O)C(F)(F)F` (stereo not drawn) gave an ASF (Stomoxys calcitrans [2]) of 100 p.p.m.

In the case of `O=S(=O)(CS(=O)(=O)C(F)(F)C(F)(F)C(F)(F)C(F)(F)F)c1ccc(OC(F)(F)F)cc1`, the ASF (Stomoxys calcitrans [2]) is reported as 25 p.p.m.

For `O=S(=O)(CS(=O)(=O)C(F)(F)F)c1ccc(SC(F)(F)C(F)F)c(Cl)c1`, the ASF (Stomoxys calcitrans [2]) was >100 p.p.m.

With `O=S(=O)(CS(=O)(=O)C(F)(F)F)c1ccc(NS(=O)(=O)C(F)(F)F)cc1` the ASF (Stomoxys calcitrans [2]) was 100 p.p.m.

For `CC(C)(C)c1ccc(S(=O)(=O)CS(=O)(=O)C(F)(F)F)cc1`, the logP [1] was 2.4, the IC50 (Rattus norvegicus) was 2800 µM and the ASF (Stomoxys calcitrans [2]) was >100 p.p.m. For the same compound, the pKa [3] was 5.1.

`O=S(=O)(CS(=O)(=O)C(F)(F)F)c1ccc(F)cc1` showed a logP [1] of 1.3, an IC50 (Rattus norvegicus) of 3150 µM and an ASF (Stomoxys calcitrans [2]) of 100 p.p.m. The pKa [3] was 4.6.

Work on `O=S(=O)(CS(=O)(=O)C(F)(F)F)c1ccc(OC(F)(F)F)cc1` yielded a logP [1] of 2.2, an IC50 (Rattus norvegicus) of 2950 µM and an ASF (Stomoxys calcitrans [2]) of 25 p.p.m. It also gave a pKa [3] of 4.1, a Reduction (Haemonchus contortus [4]) of 100% and a Reduction (Haemonchus contortus [5]) of 100%. The Days [6] was 10.

For `FC(F)(F)Oc1ccc(SCSC(F)(F)F)cc1`, the ASF (Stomoxys calcitrans [2]) was >100 p.p.m.

In the case of `CC(S(=O)(=O)c1ccc(Cl)c(Cl)c1)S(=O)(=O)C(F)(F)F` (stereo not drawn), the ASF (Stomoxys calcitrans [2]) is reported as 25 p.p.m.

With `O=S(=O)(CS(=O)(=O)C(F)(F)F)c1cccc(C(F)(F)F)c1` the ASF (Stomoxys calcitrans [2]) was >100 p.p.m.

With `O=S(=O)(CS(=O)(=O)C(F)(F)F)c1ccc(SC(F)(F)C(F)F)cc1` the ASF (Stomoxys calcitrans [2]) was >100 p.p.m.

In the case of `O=S(=O)(CS(=O)(=O)C(F)(F)F)c1ccc(F)c(Cl)c1`, the ASF (Stomoxys calcitrans [2]) is reported as 100 p.p.m.

Work on `O=S(=O)(c1ccc(OC(F)(F)F)cc1)C(CSc1cccc(F)c1)S(=O)(=O)C(F)(F)F` (stereo not drawn) yielded an ASF (Stomoxys calcitrans [2]) of 50 p.p.m.

`O=S(=O)(CS(=O)(=O)C(F)(F)F)c1ccc(Cl)cc1` showed a Reduction (Haemonchus contortus [7]) of 100%, a logP [1] of 1.9 and an IC50 (Rattus norvegicus) of 4000 µM. The ASF (Stomoxys calcitrans [2]) was 50 p.p.m, the pKa [3] was 4.4 and the Reduction (Haemonchus contortus [5]) was 100%. For the same compound, the Days (Stomoxys calcitrans [8]) was 3.

For `O=S(=O)(CS(=O)(=O)C(F)(F)F)c1ccc(C(F)(F)F)cc1`, the logP [1] was 1, the IC50 (Rattus norvegicus) was 5400 µM and the ASF (Stomoxys calcitrans [2]) was 50 p.p.m. For the same compound, the pKa [3] was 4, the Reduction (Haemonchus contortus [4]) was 100% and the Reduction (Haemonchus contortus [5]) was 100%. The Days [6] was 0.

For `CC(C)(C)Sc1ccc(S(=O)(=O)CS(=O)(=O)C(F)(F)F)cc1`, the ASF (Stomoxys calcitrans [2]) was >100 p.p.m.

With `O=S(=O)(CS(=O)(=O)C(F)(F)F)c1ccc(O)cc1` the ASF (Stomoxys calcitrans [2]) was >100 p.p.m.

In the case of `O=S(=O)(CS(=O)(=O)C(F)(F)F)c1c(Cl)cccc1Cl`, the ASF (Stomoxys calcitrans [2]) is reported as >100 p.p.m.

With `CS(=O)(=O)Oc1ccc(S(=O)(=O)CS(=O)(=O)C(F)(F)F)cc1` the ASF (Stomoxys calcitrans [2]) was >100 p.p.m.

For `O=[N+]([O-])c1ccc(S(=O)(=O)CS(=O)(=O)C(F)(F)F)cc1`, the ASF (Stomoxys calcitrans [2]) was >100 p.p.m.

In the case of `O=S(=O)(CS(=O)(=O)C(F)(F)F)c1ccc(OS(=O)(=O)C(F)(F)F)cc1`, the ASF (Stomoxys calcitrans [2]) is reported as 100 p.p.m.

In the case of `N#Cc1ccc(S(=O)(=O)CS(=O)(=O)C(F)(F)F)cc1`, the ASF (Stomoxys calcitrans [2]) is reported as >100 p.p.m.

For `COc1ccc(S(=O)(=O)CS(=O)(=O)C(F)(F)F)cc1`, the ASF (Stomoxys calcitrans [2]) was >100 p.p.m.

`O=S(=O)(c1ccc(OC(F)(F)F)cc1)C(CSc1ccc(Cl)cc1)S(=O)(=O)C(F)(F)F` (stereo not drawn) gave an ASF (Stomoxys calcitrans [2]) of 50 p.p.m.

With `O=S(=O)(CS(=O)(=O)C(F)(F)F)c1ccc(Br)cc1` the ASF (Stomoxys calcitrans [2]) was 25 p.p.m.

For `O=S(=O)(c1ccc(Cl)cc1)C(Cc1ccccc1)S(=O)(=O)C(F)(F)F` (stereo not drawn), the ASF (Stomoxys calcitrans [2]) was >100 p.p.m.

`CC(S(=O)(=O)c1ccc(Cl)cc1)S(=O)(=O)C(F)(F)F` (stereo not drawn) showed an ASF (Stomoxys calcitrans [2]) of 50 p.p.m.

With `O=S(=O)(c1ccc(OC(F)(F)F)cc1)C(Cl)(Cl)S(=O)(=O)C(F)(F)F` the ASF (Stomoxys calcitrans [2]) was >100 p.p.m.

For `O=S(=O)(CS(=O)(=O)C(F)(F)F)c1ccccc1Cl`, the ASF (Stomoxys calcitrans [2]) was >100 p.p.m.

With `O=S(=O)(CS(=O)(=O)C(F)(F)F)c1ccc(OC(F)(F)C(F)F)cc1` the ASF (Stomoxys calcitrans [2]) was 25 p.p.m.

Work on `O=[N+]([O-])c1ccc(O)c([N+](=O)[O-])c1` [2,4-DINITROPHENOL] yielded a logP [1] of 1.5, an IC50 (Rattus norvegicus) of 1000 µM and a pKa [3] of 4.6.

In the case of `Cc1cc(C(C#N)c2ccc(Cl)cc2)c(Cl)cc1NC(=O)c1cc(I)cc(I)c1O` (stereo not drawn) [CLOSANTEL], the IC50 (Rattus norvegicus) is reported as 927 µM.
